Results taken from ChEMBL document CHEMBL1212777, “Novel VIM metallo-beta-lactamase variant from clinical isolates of Enterobacteriaceae from Algeria” (2010).

Tests used:
[1] = tested on: Escherichia coli BL21(DE3); assay: Hydrolytic activity of Escherichia coli BL21 DE3 beta-lactamase VIM-19 by microacidimetric method
Outline: (§1)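 Enzyme overexpressed from modified pET9a in E. coli BL21(DE3), released by sonication, and purified on Q Sepharose (20 mM Tris-HCl pH 7.4, 0–500 mM NaCl gradient) then Superose 12. Protein measured by Bio-Rad assay against a BSA standard.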

[2] = tested on: Escherichia coli BL21(DE3); assay: Ratio of Kcat to Km for Escherichia coli BL21 DE3 beta-lactamase VIM-19 by microacidimetric method; outline: as §1
[3] = tested on: CCN1CCN(C(=O)N[C@@H](C(=O)N[C@@H]2C(=O)N3[C@@H]2SC(C)(C)[C@@H]3C(=O)O)c2ccccc2)C(=O)C1=O; assay: (§2) Ratio of Kcat to Km for beta-lactamase VIM-1 in Escherichia coli DH5alpha expressing pBCLL/39H by microacidimetric method
[4] = tested on: CO/N=C(\C(=O)N[C@@H]1C(=O)N2C(C(=O)O)=C(COC(C)=O)CS[C@H]12)c1csc(N)n1; assay: as §2
[5] = tested on: CC(=O)OCC1=C(C(=O)O)N2C(=O)[C@@H](NC(=O)Cc3cccs3)[C@H]2SC1; assay: as §2
[6] = tested on: C[C@@H](O)[C@H]1C(=O)N2C(C(=O)O)=C(S[C@@H]3CN[C@H](C(=O)N(C)C)C3)[C@H](C)[C@H]12; assay: as §2
[7] = tested on: CO/N=C(\C(=O)N[C@@H]1C(=O)N2C(C(=O)O)=C(COC(N)=O)CS[C@H]12)c1ccco1; assay: as §2
[8] = tested on: CC(C)(O/N=C(\C(=O)N[C@@H]1C(=O)N2C(C(=O)[O-])=C(C[n+]3ccccc3)CS[C@H]12)c1csc(N)n1)C(=O)O; assay: as §2
[9] = tested on: CC1(C)S[C@@H]2[C@H](NC(=O)Cc3ccccc3)C(=O)N2[C@H]1C(=O)O; assay: as §2
[10] = tested on: CO[C@@]1(NC(=O)Cc2cccs2)C(=O)N2C(C(=O)O)=C(COC(N)=O)CS[C@@H]21; assay: as §2
[11] = tested on: CCN1CCN(C(=O)N[C@@H](C(=O)N[C@@H]2C(=O)N3[C@@H]2SC(C)(C)[C@@H]3C(=O)O)c2ccccc2)C(=O)C1=O; assay: (§3) Hydrolytic activity of beta-lactamase VIM-1 in Escherichia coli DH5alpha expressing pBCLL/39H by microacidimetric method
[12] = tested on: CO/N=C(\C(=O)N[C@@H]1C(=O)N2C(C(=O)O)=C(COC(C)=O)CS[C@H]12)c1csc(N)n1; assay: as §3
[13] = tested on: CC(=O)OCC1=C(C(=O)O)N2C(=O)[C@@H](NC(=O)Cc3cccs3)[C@H]2SC1; assay: as §3
[14] = tested on: CO/N=C(\C(=O)N[C@@H]1C(=O)N2C(C(=O)O)=C(COC(N)=O)CS[C@H]12)c1ccco1; assay: as §3
[15] = tested on: CC1(C)S[C@@H]2[C@H](NC(=O)Cc3ccccc3)C(=O)N2[C@H]1C(=O)O; assay: as §3
[16] = tested on: CO[C@@]1(NC(=O)Cc2cccs2)C(=O)N2C(C(=O)O)=C(COC(N)=O)CS[C@@H]21; assay: as §3
[17] = tested on: CCN1CCN(C(=O)N[C@@H](C(=O)N[C@@H]2C(=O)N3[C@@H]2SC(C)(C)[C@@H]3C(=O)O)c2ccccc2)C(=O)C1=O; assay: (§4) Hydrolytic activity of Escherichia coli DH10B beta-lactamase VIM-2 by microacidimetric method; conditions: Escherichia coli str. K-12 substr. DH10B
[18] = tested on: CO/N=C(\C(=O)N[C@@H]1C(=O)N2C(C(=O)O)=C(COC(C)=O)CS[C@H]12)c1csc(N)n1; assay: as §4; conditions: Escherichia coli str. K-12 substr. DH10B
[19] = tested on: CC(=O)OCC1=C(C(=O)O)N2C(=O)[C@@H](NC(=O)Cc3cccs3)[C@H]2SC1; assay: as §4; conditions: Escherichia coli str. K-12 substr. DH10B
[20] = tested on: C[C@@H](O)[C@H]1C(=O)N2C(C(=O)O)=C(S[C@@H]3CN[C@H](C(=O)N(C)C)C3)[C@H](C)[C@H]12; assay: as §4; conditions: Escherichia coli str. K-12 substr. DH10B
[21] = tested on: CO/N=C(\C(=O)N[C@@H]1C(=O)N2C(C(=O)O)=C(COC(N)=O)CS[C@H]12)c1ccco1; assay: as §4; conditions: Escherichia coli str. K-12 substr. DH10B
[22] = tested on: CO/N=C(\C(=O)N[C@@H]1C(=O)N2C(C(=O)[O-])=C(C[N+]3(C)CCCC3)CS[C@H]12)c1csc(N)n1; assay: as §4; conditions: Escherichia coli str. K-12 substr. DH10B
[23] = tested on: CC(C)(O/N=C(\C(=O)N[C@@H]1C(=O)N2C(C(=O)[O-])=C(C[n+]3ccccc3)CS[C@H]12)c1csc(N)n1)C(=O)O; assay: as §4; conditions: Escherichia coli str. K-12 substr. DH10B
[24] = tested on: CC1(C)S[C@@H]2[C@H](NC(=O)[C@H](N)c3ccc(O)cc3)C(=O)N2[C@H]1C(=O)O; assay: as §4; conditions: Escherichia coli str. K-12 substr. DH10B
[25] = tested on: C[C@@H](O)[C@H]1C(=O)N2C(C(=O)O)=C(SCCNC=N)C[C@H]12; assay: as §4; conditions: Escherichia coli str. K-12 substr. DH10B
[26] = tested on: C[C@@H](O)[C@H]1C(=O)N2C(C(=O)O)=C(S[C@@H]3CN[C@H](C(=O)Nc4cccc(C(=O)O)c4)C3)[C@H](C)[C@H]12; assay: as §4; conditions: Escherichia coli str. K-12 substr. DH10B
[27] = tested on: CC1(C)S[C@@H]2[C@H](NC(=O)[C@H](C(=O)O)c3ccsc3)C(=O)N2[C@H]1C(=O)O; assay: as §4; conditions: Escherichia coli str. K-12 substr. DH10B
[28] = tested on: CC1(C)S[C@@H]2[C@H](NC(=O)Cc3ccccc3)C(=O)N2[C@H]1C(=O)O; assay: as §4; conditions: Escherichia coli str. K-12 substr. DH10B
[29] = tested on: C[C@H]1[C@H](NC(=O)/C(=N\OC(C)(C)C(=O)O)c2csc(N)n2)C(=O)N1S(=O)(=O)O; assay: as §4; conditions: Escherichia coli str. K-12 substr. DH10B
[30] = tested on: CO[C@@]1(NC(=O)Cc2cccs2)C(=O)N2C(C(=O)O)=C(COC(N)=O)CS[C@@H]21; assay: as §4; conditions: Escherichia coli str. K-12 substr. DH10B
[31] = tested on: CCN1CCN(C(=O)N[C@@H](C(=O)N[C@@H]2C(=O)N3[C@@H]2SC(C)(C)[C@@H]3C(=O)O)c2ccccc2)C(=O)C1=O; assay: (§5) Ratio of Kcat to Km for Escherichia coli DH10B beta-lactamase VIM-2 by microacidimetric method; conditions: Escherichia coli str. K-12 substr. DH10B
[32] = tested on: CO/N=C(\C(=O)N[C@@H]1C(=O)N2C(C(=O)O)=C(COC(C)=O)CS[C@H]12)c1csc(N)n1; assay: as §5; conditions: Escherichia coli str. K-12 substr. DH10B
[33] = tested on: CC(=O)OCC1=C(C(=O)O)N2C(=O)[C@@H](NC(=O)Cc3cccs3)[C@H]2SC1; assay: as §5; conditions: Escherichia coli str. K-12 substr. DH10B
[34] = tested on: C[C@@H](O)[C@H]1C(=O)N2C(C(=O)O)=C(S[C@@H]3CN[C@H](C(=O)N(C)C)C3)[C@H](C)[C@H]12; assay: as §5; conditions: Escherichia coli str. K-12 substr. DH10B
[35] = tested on: CO/N=C(\C(=O)N[C@@H]1C(=O)N2C(C(=O)O)=C(COC(N)=O)CS[C@H]12)c1ccco1; assay: as §5; conditions: Escherichia coli str. K-12 substr. DH10B
[36] = tested on: CO/N=C(\C(=O)N[C@@H]1C(=O)N2C(C(=O)[O-])=C(C[N+]3(C)CCCC3)CS[C@H]12)c1csc(N)n1; assay: as §5; conditions: Escherichia coli str. K-12 substr. DH10B
[37] = tested on: CC(C)(O/N=C(\C(=O)N[C@@H]1C(=O)N2C(C(=O)[O-])=C(C[n+]3ccccc3)CS[C@H]12)c1csc(N)n1)C(=O)O; assay: as §5; conditions: Escherichia coli str. K-12 substr. DH10B
[38] = tested on: CC1(C)S[C@@H]2[C@H](NC(=O)[C@H](N)c3ccc(O)cc3)C(=O)N2[C@H]1C(=O)O; assay: as §5; conditions: Escherichia coli str. K-12 substr. DH10B
[39] = tested on: C[C@@H](O)[C@H]1C(=O)N2C(C(=O)O)=C(SCCNC=N)C[C@H]12; assay: as §5; conditions: Escherichia coli str. K-12 substr. DH10B
[40] = tested on: C[C@@H](O)[C@H]1C(=O)N2C(C(=O)O)=C(S[C@@H]3CN[C@H](C(=O)Nc4cccc(C(=O)O)c4)C3)[C@H](C)[C@H]12; assay: as §5; conditions: Escherichia coli str. K-12 substr. DH10B
[41] = tested on: CC1(C)S[C@@H]2[C@H](NC(=O)[C@H](C(=O)O)c3ccsc3)C(=O)N2[C@H]1C(=O)O; assay: as §5; conditions: Escherichia coli str. K-12 substr. DH10B
[42] = tested on: CC1(C)S[C@@H]2[C@H](NC(=O)Cc3ccccc3)C(=O)N2[C@H]1C(=O)O; assay: as §5; conditions: Escherichia coli str. K-12 substr. DH10B
[43] = tested on: CO[C@@]1(NC(=O)Cc2cccs2)C(=O)N2C(C(=O)O)=C(COC(N)=O)CS[C@@H]21; assay: as §5; conditions: Escherichia coli str. K-12 substr. DH10B

C[C@@H](O)[C@H]1C(=O)N2C(C(=O)O)=C(S[C@@H]3CN[C@H](C(=O)Nc4cccc(C(=O)O)c4)C3)[C@H](C)[C@H]12
kcat [1]: 0.6 s⁻¹
kcat/Km [2]: 30000 M⁻¹ s⁻¹

C[C@H]1[C@H](NC(=O)/C(=N\OC(C)(C)C(=O)O)c2csc(N)n2)C(=O)N1S(=O)(=O)O
kcat [1]: < 0.1 s⁻¹

CO[C@@]1(NC(=O)Cc2cccs2)C(=O)N2C(C(=O)O)=C(COC(N)=O)CS[C@@H]21
kcat [1]: 4 s⁻¹
kcat/Km [2]: 80000 M⁻¹ s⁻¹

CO/N=C(\C(=O)N[C@@H]1C(=O)N2C(C(=O)O)=C(COC(C)=O)CS[C@H]12)c1csc(N)n1
kcat [1]: 34.3 s⁻¹
kcat/Km [2]: 950000 M⁻¹ s⁻¹

CC(=O)OCC1=C(C(=O)O)N2C(=O)[C@@H](NC(=O)Cc3cccs3)[C@H]2SC1
kcat [1]: 21.2 s⁻¹
kcat/Km [2]: 1.4e+06 M⁻¹ s⁻¹

CC1(C)S[C@@H]2[C@H](NC(=O)Cc3ccccc3)C(=O)N2[C@H]1C(=O)O
kcat [1]: 206 s⁻¹
kcat/Km [2]: 3.6e+06 M⁻¹ s⁻¹

BlaVIM-1 (Escherichia coli) (from UniProt Q8GDC1)
kcat/Km [3]: 530000 M⁻¹ s⁻¹
kcat/Km [4]: 680000 M⁻¹ s⁻¹
kcat/Km [5]: 5.3e+06 M⁻¹ s⁻¹
kcat/Km [6]: 270000 M⁻¹ s⁻¹
kcat/Km [7]: 7.7e+06 M⁻¹ s⁻¹
kcat/Km [8]: 76000 M⁻¹ s⁻¹
kcat/Km [9]: 34000 M⁻¹ s⁻¹
kcat/Km [10]: 200000 M⁻¹ s⁻¹
kcat [11]: 1860 s⁻¹
kcat [12]: 169 s⁻¹
kcat [13]: 281 s⁻¹
kcat [14]: 324 s⁻¹
kcat [15]: 29 s⁻¹
kcat [16]: 26 s⁻¹

CC1(C)S[C@@H]2[C@H](NC(=O)[C@H](C(=O)O)c3ccsc3)C(=O)N2[C@H]1C(=O)O
kcat [1]: 45.8 s⁻¹
kcat/Km [2]: 700000 M⁻¹ s⁻¹

CC1(C)S[C@@H]2[C@H](NC(=O)[C@H](N)c3ccc(O)cc3)C(=O)N2[C@H]1C(=O)O
kcat [1]: 112 s⁻¹
kcat/Km [2]: 3.3e+06 M⁻¹ s⁻¹

CC(C)(O/N=C(\C(=O)N[C@@H]1C(=O)N2C(C(=O)[O-])=C(C[n+]3ccccc3)CS[C@H]12)c1csc(N)n1)C(=O)O
kcat [1]: 6.3 s⁻¹
kcat/Km [2]: 70000 M⁻¹ s⁻¹

C[C@@H](O)[C@H]1C(=O)N2C(C(=O)O)=C(S[C@@H]3CN[C@H](C(=O)N(C)C)C3)[C@H](C)[C@H]12
kcat [1]: 1.3 s⁻¹
kcat/Km [2]: 140000 M⁻¹ s⁻¹

CCN1CCN(C(=O)N[C@@H](C(=O)N[C@@H]2C(=O)N3[C@@H]2SC(C)(C)[C@@H]3C(=O)O)c2ccccc2)C(=O)C1=O
kcat [1]: 160 s⁻¹
kcat/Km [2]: 4.3e+06 M⁻¹ s⁻¹

CO/N=C(\C(=O)N[C@@H]1C(=O)N2C(C(=O)[O-])=C(C[N+]3(C)CCCC3)CS[C@H]12)c1csc(N)n1
kcat [1]: 12.5 s⁻¹
kcat/Km [2]: 230000 M⁻¹ s⁻¹

C[C@@H](O)[C@H]1C(=O)N2C(C(=O)O)=C(SCCNC=N)C[C@H]12
kcat [1]: 8.2 s⁻¹
kcat/Km [2]: 370000 M⁻¹ s⁻¹

Metallo-beta-lactamase (Escherichia coli) (from UniProt Q5U7L7)
kcat [17]: 32.7 s⁻¹
kcat [18]: 27.5 s⁻¹
kcat [19]: 56.2 s⁻¹
kcat [20]: 1.4 s⁻¹
kcat [21]: 12.1 s⁻¹
kcat [22]: 4.7 s⁻¹
kcat [23]: 88.7 s⁻¹
kcat [24]: 29.7 s⁻¹
kcat [25]: 9.9 s⁻¹
kcat [26]: 0.2 s⁻¹
kcat [27]: 31.7 s⁻¹
kcat [28]: 55.8 s⁻¹
kcat [29]: < 0.5 s⁻¹
kcat [30]: 2.8 s⁻¹
kcat/Km [31]: 450000 M⁻¹ s⁻¹
kcat/Km [32]: 860000 M⁻¹ s⁻¹
kcat/Km [33]: 1.28e+06 M⁻¹ s⁻¹
kcat/Km [34]: 280000 M⁻¹ s⁻¹
kcat/Km [35]: 550000 M⁻¹ s⁻¹
kcat/Km [36]: 30000 M⁻¹ s⁻¹
kcat/Km [37]: 900000 M⁻¹ s⁻¹
kcat/Km [38]: 550000 M⁻¹ s⁻¹
kcat/Km [39]: 990000 M⁻¹ s⁻¹
kcat/Km [40]: 22000 M⁻¹ s⁻¹
kcat/Km [41]: 690000 M⁻¹ s⁻¹
kcat/Km [42]: 1.14e+06 M⁻¹ s⁻¹
kcat/Km [43]: 120000 M⁻¹ s⁻¹

CO/N=C(\C(=O)N[C@@H]1C(=O)N2C(C(=O)O)=C(COC(N)=O)CS[C@H]12)c1ccco1
kcat [1]: 5.3 s⁻¹
kcat/Km [2]: 400000 M⁻¹ s⁻¹
